The results in this text go back to ChEMBL document CHEMBL1151890, “Synthesis and SAR of amino acid-derived heterocyclic progesterone receptor full and partial agonists” (Bioorg Med Chem Lett, 2009).

Holding throughout (type): ADME, organism-based
Data set [1] can be described thus: Cmax in rat at 2 mg/kg, po. To be noted: in vivo. Also noted: dose 2 mg/kg, route oral. An outline of the steps:
(§1)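 Rats were dosed both intravenously and orally, at 1.1 or 1.2 mg/kg iv and 2.0 or 2.3 mg/kg po. Plasma parameters were derived from these dosings. Values are means of three experiments with standard deviation.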

Data set [2] is described as follows: AUC (0 to t) in rat at 2 mg/kg, po. Also noted: dose 2 mg/kg, route oral. To be noted: plasma. Summed up:
as §1

Data set [3] can be described thus: Half life in rat at 2 mg/kg, po. To be noted: in vivo. Details: dose 2 mg/kg, route oral. An outline of the steps: as §1
Data set [4] is described as follows: Oral bioavailability in rat at 2 mg/kg. The note with it: in vivo. Summed up: as §1

`CC(C)CC(c1nnnn1C)N(CC(C)C)c1ccc(C#N)c(Cl)c1` (centres undefined) came in with a Cmax in data set [1] of 146 ng/mL. This compound registered an area under the curve AUC(0-t) in data set [2] of 572 ng·h/mL. The compound further gave a half-life in data set [3] of 8.9 h. The same compound registered a bioavailability in data set [4] of 100%.

For orientation: Cmax means the maximum level reached in the sampled fluid or tissue. A word on the AUC(0-t): it is the area under the concentration-time curve up to a stated or last time point. Read a high AUC(0-t) as high exposure. The half-life is the time needed for the level to fall by half in the phase considered. Usually bioavailability stands for the share of a dose that reaches the circulation, judged against a reference dose that is usually intravenous. A low value points to poor availability.
